Laboratory results from ChEMBL document CHEMBL4706624, “Synthesis and evaluation of new quinazoline-benzimidazole hybrids as potent anti-microbial agents against multidrug resistant Staphylococcus aureus and Mycobacterium tuberculosis” (Eur J Med Chem, 2021).
Converted amounts (≈) assume the structure as drawn.

Legend:
[1] = Selectivity index, ratio of CC50 for cytotoxicity against African green monkey Vero cells to MIC for antibacterial activity against Staphylococcus aureus ATCC 29213; assay type: toxicity, cell-based; settings: read-out: Selectivity Index
Outline: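 SI = Vero CC50 (MTT, 72 h) divided by MIC against S. aureus ATCC 29213 (CA-MHB broth microdilution, 16-18 h, 37 °C).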

Staphylococcus aureus [2] = experiment: Antibacterial activity against methicillin-resistant Staphylococcus aureus NR10191 measured after 16 to 18 hrs; assay type: functional; settings: time 16-18 hrs
Outline: (§1)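 Broth microdilution MIC. Strains grown on MHA; a single colony was grown overnight in CA-MHB at 37 °C with shaking for 18–24 h. Cultures were diluted by OD600 to ~10⁶ cfu/mL and exposed to compound at […]. Plates were incubated at 37 °C for 16-18 h. MIC = lowest concentration with no visible growth. Levofloxacin was the reference. Three independent runs, each in duplicate.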

Escherichia coli = experiment: Antibacterial activity against Escherichia coli ATCC 25922 measured after 16 to 18 hrs; assay type: functional; settings: time 16-18 hrs; outline: as §1
Staphylococcus aureus [3] = experiment: Antibacterial activity against vancomycin-resistant Staphylococcus aureus VRS12 measured after 16 to 18 hrs; assay type: functional; settings: time 16-18 hrs; outline: as §1
Pseudomonas aeruginosa = experiment: Antibacterial activity against Pseudomonas aeruginosa ATCC 27853 measured after 16 to 18 hrs; assay type: functional; settings: time 16-18 hrs; outline: as §1
Staphylococcus aureus [4] = experiment: Antibacterial activity against methicillin-resistant Staphylococcus aureus NR10193 measured after 16 to 18 hrs; assay type: functional; settings: time 16-18 hrs; outline: as §1
Klebsiella pneumoniae = experiment: Antibacterial activity against Klebsiella pneumoniae BAA-1705 measured after 16 to 18 hrs; assay type: functional; settings: ATCC BAA-1705, time 16-18 hrs; outline: as §1
Staphylococcus aureus [5] = experiment: Antibacterial activity against vancomycin-resistant Staphylococcus aureus VRS1 measured after 16 to 18 hrs; assay type: functional; settings: time 16-18 hrs; outline: as §1
Staphylococcus aureus [6] = experiment: Antibacterial activity against vancomycin-resistant Staphylococcus aureus VRS4 measured after 16 to 18 hrs; assay type: functional; settings: time 16-18 hrs; outline: as §1
Staphylococcus aureus [7] = experiment: Antibacterial activity against methicillin-resistant Staphylococcus aureus NR10186 measured after 16 to 18 hrs; assay type: functional; settings: time 16-18 hrs; outline: as §1
Staphylococcus aureus [8] = experiment: Antibacterial activity against methicillin-resistant Staphylococcus aureus NR119 measured after 16 to 18 hrs; assay type: functional; settings: time 16-18 hrs; outline: as §1
Acinetobacter baumannii = experiment: Antibacterial activity against Acinetobacter baumannii BAA1605 measured after 16 to 18 hrs; assay type: functional; settings: time 16-18 hrs; outline: as §1
Staphylococcus aureus [9] = experiment: Antibacterial activity against methicillin-resistant Staphylococcus aureus NR10198 measured after 16 to 18 hrs; assay type: functional; settings: time 16-18 hrs; outline: as §1
Staphylococcus aureus [10] = experiment: Antibacterial activity against methicillin-resistant Staphylococcus aureus NR100 measured after 16 to 18 hrs; assay type: functional; settings: time 16-18 hrs; outline: as §1
[11] = Cytotoxicity against African green monkey Vero cells assessed as reduction in cell viability measured after 72 hrs by MTT assay; assay type: cell-based; settings: chlorocebus sabaeus
Outline: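 Vero cells (ATCC CCL-81), ~10³ cells/well, held 24 h at 37 °C in 5% CO₂. Compound at 100–5 mg/L for 72 h. MTT was added for 4 h, formazan dissolved in DMSO, OD read at 540 nm. CC50 = concentration giving 50% viability reduction. Doxorubicin was the positive control. Triplicate.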

Staphylococcus aureus [12] = experiment: Antibacterial activity against methicillin-resistant Staphylococcus aureus NR10192 measured after 16 to 18 hrs; assay type: functional; settings: time 16-18 hrs; outline: as §1
Staphylococcus aureus [13] = experiment: Antibacterial activity against Staphylococcus aureus ATCC 29213 measured after 16 to 18 hrs; assay type: functional; settings: time 16-18 hrs; outline: as §1
Staphylococcus aureus [14] = experiment: Antibacterial activity against methicillin-sensitive Staphylococcus aureus ATCC 29213 measured after 16 to 18 hrs; assay type: functional; settings: time 16-18 hrs; outline: as §1
Staphylococcus aureus [15] = experiment: Antibacterial activity against methicillin-resistant Staphylococcus aureus NR10194 measured after 16 to 18 hrs; assay type: functional; settings: time 16-18 hrs; outline: as §1
Staphylococcus aureus [16] = experiment: Antibacterial activity against methicillin-resistant Staphylococcus aureus NR10129 measured after 16 to 18 hrs; assay type: functional; settings: time 16-18 hrs; outline: as §1
[17] = system: Mycolicibacterium fortuitum; experiment: Antimycobacterial activity against Mycobacterium fortuitum ATCC 6841 by broth microdilution method; assay type: functional
Outline: (§2)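 Broth microdilution MIC in Middlebrook 7H9 with 10% ADC-Tween-80 (BSA, dextrose, 0.2% glycerol, 0.05% Tween-80). Inoculum ~10⁶ cfu/mL set by OD600. Compounds were twofold serially diluted, 0.0064–0.00005 g/100 mL (DMSO stocks). Presto blue resazurin dye was used as read-out. MIC = lowest concentration inhibiting visible growth. Triplicate runs, each in duplicate.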

[18] = system: Mycobacteroides abscessus; experiment: Antimycobacterial activity against Mycobacterium abscessus ATCC 19977 by broth microdilution method; assay type: functional; outline: as §2
Mycobacteroides chelonae = experiment: Antimycobacterial activity against Mycobacterium chelonae ATCC 35752 by broth microdilution method; assay type: functional; outline: as §2
[19] = system: Mycobacterium tuberculosis; experiment: Antitubercular activity against Mycobacterium tuberculosis H37Rv ATCC 27294 measured after 7 days by broth microdilution method; assay type: functional; settings: H37Rv ATCC 27294, 168 h, time 7 day
Outline: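 H37Rv in Middlebrook 7H9 with 10% ADC, 0.2% glycerol, 0.05% Tween-80. Inoculum ~10⁶ cfu/mL set by OD600. Twofold serial dilutions, 0.0064–0.00005 g/100 mL. Incubated at 37 °C for 7 days, then Presto blue resazurin read-out. MIC = lowest concentration inhibiting visible growth. Triplicate runs, each in duplicate.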

Row | SMILES | selectivity ratio [1] | MIC (Staphylococcus aureus [2]) | MIC (Escherichia coli) | MIC (Staphylococcus aureus [3]) | MIC (Pseudomonas aeruginosa) | MIC (Staphylococcus aureus [4]) | MIC (Klebsiella pneumoniae) | MIC (Staphylococcus aureus [5]) | MIC (Staphylococcus aureus [6]) | MIC (Staphylococcus aureus [7]) | MIC (Staphylococcus aureus [8]) | MIC (Acinetobacter baumannii) | MIC (Staphylococcus aureus [9]) | MIC (Staphylococcus aureus [10]) | CC50 at 72 h [11] | MIC (Staphylococcus aureus [12]) | MIC (Staphylococcus aureus [13]) | MIC (Staphylococcus aureus [14]) | MIC (Staphylococcus aureus [15]) | MIC (Staphylococcus aureus [16]) | further results
1 | Fc1ccc2[nH]c(-c3ccc(Nc4nc(-c5ccc(Cl)cc5)nc5ccccc45)cc3)nc2c1 | 12.5 | 8 µg/mL (≈ 17.2 µM) | > 64 µg/mL | 4 µg/mL (≈ 8.59 µM) | > 64 µg/mL | 8 µg/mL (≈ 17.2 µM) | > 64 µg/mL | 4 µg/mL (≈ 8.59 µM) | 2 µg/mL (≈ 4.29 µM) | 4 µg/mL (≈ 8.59 µM) | 4 µg/mL (≈ 8.59 µM) | > 64 µg/mL | 8 µg/mL (≈ 17.2 µM) | 4 µg/mL (≈ 8.59 µM) | 50 µg/mL (≈ 107 µM) | 2 µg/mL (≈ 4.29 µM) | 4 µg/mL (≈ 8.59 µM) | 4 µg/mL (≈ 8.59 µM) | 4 µg/mL (≈ 8.59 µM) | 4 µg/mL (≈ 8.59 µM) | 
2 | Clc1ccc(-c2nc(Nc3ccc(-c4nc5ccccc5[nH]4)cc3)c3ccccc3n2)cc1 | 12.5 | 8 µg/mL (≈ 17.9 µM) | > 64 µg/mL | 8 µg/mL (≈ 17.9 µM) | > 64 µg/mL | 8 µg/mL (≈ 17.9 µM) | > 64 µg/mL | 4 µg/mL (≈ 8.93 µM) | 8 µg/mL (≈ 17.9 µM) | 16 µg/mL (≈ 35.7 µM) | 32 µg/mL (≈ 71.4 µM) | > 64 µg/mL | 8 µg/mL (≈ 17.9 µM) | 8 µg/mL (≈ 17.9 µM) | 50 µg/mL (≈ 112 µM) | 4 µg/mL (≈ 8.93 µM) | 4 µg/mL (≈ 8.93 µM) | 8 µg/mL (≈ 17.9 µM) | 8 µg/mL (≈ 17.9 µM) | 8 µg/mL (≈ 17.9 µM) | 
3 | Clc1ccc2[nH]c(-c3ccc(Nc4nc(-c5ccccc5)nc5ccccc45)cc3)nc2c1 | 12.5 | 16 µg/mL (≈ 35.7 µM) | > 64 µg/mL | 8 µg/mL (≈ 17.9 µM) | > 64 µg/mL | 16 µg/mL (≈ 35.7 µM) | > 64 µg/mL | 4 µg/mL (≈ 8.93 µM) | 8 µg/mL (≈ 17.9 µM) | 8 µg/mL (≈ 17.9 µM) | 8 µg/mL (≈ 17.9 µM) | > 64 µg/mL | 4 µg/mL (≈ 8.93 µM) | 8 µg/mL (≈ 17.9 µM) | 100 µg/mL (≈ 223 µM) | 8 µg/mL (≈ 17.9 µM) | 8 µg/mL (≈ 17.9 µM) | 8 µg/mL (≈ 17.9 µM) | 8 µg/mL (≈ 17.9 µM) | 8 µg/mL (≈ 17.9 µM) | MIC [17]: 32 µg/mL (≈ 71.4 µM); MIC [18]: > 64 µg/mL; MIC (Mycobacteroides chelonae): 32 µg/mL (≈ 71.4 µM); MIC [19]: 32 µg/mL (≈ 71.4 µM)
4 | c1ccc(-c2nc(Nc3ccc(-c4nc5ccccc5[nH]4)cc3)c3ccccc3n2)cc1 | 10 | 16 µg/mL (≈ 38.7 µM) | > 64 µg/mL | 16 µg/mL (≈ 38.7 µM) | > 64 µg/mL | 16 µg/mL (≈ 38.7 µM) | > 64 µg/mL | 8 µg/mL (≈ 19.3 µM) | 8 µg/mL (≈ 19.3 µM) | 8 µg/mL (≈ 19.3 µM) | 8 µg/mL (≈ 19.3 µM) | > 64 µg/mL | 4 µg/mL (≈ 9.67 µM) | 32 µg/mL (≈ 77.4 µM) | 80 µg/mL (≈ 193 µM) | 32 µg/mL (≈ 77.4 µM) | 8 µg/mL (≈ 19.3 µM) | 8 µg/mL (≈ 19.3 µM) | 8 µg/mL (≈ 19.3 µM) | 16 µg/mL (≈ 38.7 µM) | MIC [17]: > 64 µg/mL; MIC [18]: > 64 µg/mL; MIC (Mycobacteroides chelonae): > 64 µg/mL; MIC [19]: > 64 µg/mL
